Results: ChEMBL document CHEMBL2384935, “Role of Amphiphilicity in the Design of Synthetic Mimics of Antimicrobial Peptides with Gram-negative Activity” (ACS Med Chem Lett, 2013)
In brackets after ≈: the same amount, converted by molar mass.

What was measured:
[1] = system: Staphylococcus aureus; assay: Antibacterial activity against Staphylococcus aureus ATCC 27660 assessed as growth inhibition after 18 hrs by CLSI microbroth dilution assay; format: functional; conditions: ATCC 27660, 18 h
[2] = system: Escherichia coli; assay: Antibacterial activity against Escherichia coli ATCC 25922 assessed as growth inhibition after 18 hrs by CLSI microbroth dilution assay; format: functional; conditions: ATCC 25922, 18 h
[3] = Hemolytic activity in human RBC assessed as hemoglobin release after 1 hr; format: ADME, cell-based, Erythrocyte; conditions: human red blood cells
Procedure, shortened: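 Human red blood cells were exposed to the compounds. The value is the HC50, the concentration that produces 50% hemolysis of the RBCs.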

| Molecule | MIC [1] | MIC [2] | HC50 at 1 h [3] |
| --- | --- | --- | --- |
| NCCCOc1cc(OCCCN)cc(-c2cc(-c3cc(OCCCN)cc(OCCCN)c3)cc(-c3cc4ccccc4[nH]3)c2)c1 | 1.56 µg/mL (≈ 2.45 µM) | 6.25 µg/mL (≈ 9.8 µM) | 634 µg/mL |
| NCCCOc1cc(OCCCN)cc(-c2cc(NC(=O)c3ccc(-c4ccccc4)cc3)cc(-c3cc(OCCCN)cc(OCCCN)c3)c2)c1 | 1.56 µg/mL (≈ 2.17 µM) | 25 µg/mL (≈ 34.8 µM) | 113 µg/mL |
| NCCCOc1cc(OCCCN)cc(-c2cc(NC(=O)c3ccccc3)cc(-c3cc(OCCCN)cc(OCCCN)c3)c2)c1 | 50 µg/mL (≈ 77.9 µM) | > 50 µg/mL | > 1000 µg/mL |
| NCCCOc1cc(OCCCN)cc(-c2cc(-c3ccccc3)cc(-c3cc(OCCCN)cc(OCCCN)c3)c2)c1 | 12.5 µg/mL (≈ 20.9 µM) | 3.13 µg/mL (≈ 5.23 µM) | 537 µg/mL |
| NCCCOc1cc(OCCCN)cc(-c2cc(-c3cc(OCCCN)cc(OCCCN)c3)cc(-c3cc(C(F)(F)F)cc(C(F)(F)F)c3)c2)c1 | 1.56 µg/mL (≈ 2.12 µM) | 6.25 µg/mL (≈ 8.51 µM) | 34 µg/mL |
| NCCCOc1cc(OCCCN)cc(-c2cc(NC(=O)c3ccc4ccccc4c3)cc(-c3cc(OCCCN)cc(OCCCN)c3)c2)c1 | 6.25 µg/mL (≈ 9.03 µM) | > 50 µg/mL | 422 µg/mL |
| CC(C)(C)c1ccc(-c2cc(-c3cc(OCCCN)cc(OCCCN)c3)cc(-c3cc(OCCCN)cc(OCCCN)c3)c2)cc1 | 1.56 µg/mL (≈ 2.38 µM) | 3.13 µg/mL (≈ 4.78 µM) | 41 µg/mL |
| NCCCOc1cc(OCCCN)cc(-c2cc(NC(=O)Cc3c[nH]c4ccccc34)cc(-c3cc(OCCCN)cc(OCCCN)c3)c2)c1 | 12.5 µg/mL (≈ 18 µM) | > 50 µg/mL | 519 µg/mL |
| Ac-GIGKFLKKAKKFGKAFVKILKK-NH2 | 8 µg/mL | 16 µg/mL | 120 µg/mL |
| Cc1ccc(-c2cc(-c3cc(OCCCN)cc(OCCCN)c3)cc(-c3cc(OCCCN)cc(OCCCN)c3)c2)cc1 | 0.78 µg/mL (≈ 1.27 µM) | 3.13 µg/mL (≈ 5.11 µM) | 279 µg/mL |
